Test results published in the EternaBench riboswitch data.

Tested on: MS2 coat protein
Test: apparent Kd, MS2 coat protein; higher = weaker binding; RNA-MaP array; FMN 200 µM where present
How it was run: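 Green signal was scaled to red-channel RNA signal and control-cluster median Fmax, and the apparent Kd was taken as the median of filtered per-cluster binding-curve fits. The binding series used SNAP-549-labelled MS2 coat protein from 0.7 or 1.5 nM, doubling to 3 µM, on designs transcribed by stalled E. coli RNA polymerase on Illumina sequencing-chip clusters. Each series ran without and then with constant ligand in 100 mM Tris-HCl pH 7.5, 80 mM KCl, 4 mM MgCl2, BSA, DTT, yeast tRNA and Tween-20.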

[1] = designed as: ON switch for flavin mononucleotide, no ligand
[2] = ligand present: flavin mononucleotide, designed as: ON switch for flavin mononucleotide
[3] = designed as: OFF switch for flavin mononucleotide, no ligand
[4] = ligand present: flavin mononucleotide, designed as: OFF switch for flavin mononucleotide

Sequence | apparent Kd [1] | apparent Kd [2] | apparent Kd [3] | apparent Kd [4]
CCAGAUAUGUGAGGAUAUAGAGUGGAAUACACUCUAGAAGGUAUGUGAAAACAUGAGGAUCACCCAUGUGAUUGAUUAUCUGGA | 28.2 nM | 27.3 nM | – | –
UUAUUAUAUGUAGGAUAUGCAUAUAAUUAUUGUGCAGAAGGACAUGAGGAUCACCCAUGUAUAUUAUUAUUAUAUAUUAUAUAU | – | – | 24.9 nM | 14.3 nM
UUCGAGUAGCAAGGAUAUCUUAUUUAGAUUUUAAGAGAAGGUGCUUCACAGCUACAUGAGGAUCACCCAUGUCUUUCUUCUUAU | 35.6 nM | 26.3 nM | – | –
AGCUUGAGAGGAUAUACUUGAGUGAUAAAAGUCUGAUAACUACAUGAGGAUCACCCAUGUAGAAGGCUCUAGCA | – | – | 18.3 nM | 47.8 nM
AAUUAAUUAAUUAAUUGGACGAUACAUGAGGAUCACCCAUGUAAGGAUAUGCAGUGGAAUACACUGCAGAAGGUACAUACGUCC | – | – | 15.4 nM | 25.5 nM
GGAUGACAAAGUCAUCCCUGACGGACAUGAGGAUCACCCAUGUAGGAUAUGCUACUCAAAGAGUAGCAGAAGGACAUGUGUCUU | – | – | 35.5 nM | 206 nM
GCCCUCGCUGAGGAUAUUAUCUGGCUCGACUGAUAAGAAGGCAGUACAUGAGGAUCACCCAUGUGGUUCGUUCG | – | – | 50.5 nM | 142 nM
AGCGGUGCAGGAUAUGGCCGAUCCCACAUGAGGAUCACCCAUGUAAAUAAAAUAAGAUCUCCAGAAGGGCAUCGCA | – | – | 30.4 nM | 15.6 nM
AAUAUACAUGAGGAUCACCCAUGUUUUGGUGCAUGAGGAUAUAAAAACAAUUACAUAAAGUUAGAAGGCAUGAAUA | 54.9 nM | 47.9 nM | – | –
GUCCUUUCUGAGGAUAUUAUCUGGUUCGAUUGAUAAGAAGGCAGUACAUGAGGAUCACCCAUGUGGGUCGUUUG | – | – | 37.3 nM | 244 nM
UUUGGGUCAGGAUAUUGUUAGUUUAGUUGUUUGUAUUAGUUCGAGAAGGGACAUGAGGAUCACCCAUGUGGUUA | – | – | 70.5 nM | 77.5 nM
ACAUGCAUAGCGAUAUGAUCGAGAGAUCAUGUCGAAAAUUUUAGAAGGACAUGAGGAUCACCCAUGUAGGAUAUGGGAGCAUGA | 62.6 nM | 16.3 nM | – | –
UCGGCGCGAGGAUAUACGUUUGCGCUUUUUCGUUUUUGUGUACAUGAGGAUCACCCAUGUAGAAGGCGCGCCGC | – | – | 16.4 nM | 19.8 nM
ACUGGAGCAGGAUAUAUAUGACGUGCUUCGGCACGAAGAUCACAUGAGGAUCACCCAUGUAGAAGGGCUCCAGU | – | – | 106 nM | 813 nM
GAGUUUACGUUUGUCACUUAGCGAGAGGAUAUGGAAAACAAGACAUGAGGAUCACCCAUGUACUAUCAGAAGGCUCGAGUACGA | 7.26 nM | 5.59 nM | – | –
UGGUACUAGGGAGGAUAUGGGAAGAUACAUGAGGAUCACCCAUGUUUAAGCAUGCCGAGAGGCAACUAGAAGGCCCUAGUACCU | 357 nM | 18 nM | – | –
GGAUCGAGUGUGAGGAUAUGCUGGUCCUUGGAUCAGCAGAAGGCACAUGAGGAUCACCCAUGUGAAGACGGUCC | – | – | 32.3 nM | 201 nM
GGUGGACAUGAGGAUCACCCAUGUGAGGAUAUCGGCUGGUACGUGUUGGCUGGCAUCUCGAGAAGGCACAUCGU | – | – | 56.2 nM | 135 nM
AUCAGCUCGCCAGGAUAUACGUCACUGCGUCAGCAGUGUGGUAAGAUCACAUGAGGAUCACCCAUGUAGAAGGGACGAGCUGAU | – | – | 10.3 nM | 69.2 nM
UUGAUGUGAGGAUAUGUGAUCUGCCUUCUAUAUAGAUGAUUACAGAAGGCACAUGAGGAUCACCCAUGUAGAUC | – | – | 78.5 nM | 58.9 nM
CGAAAAUUUCAGAAGGACCAAUUCCACAUGAGGAUCACCCAUGUCGAUGGUAGGAUAUGGAGUUGUGGACAGGGUGGAUGUUCC | 122 nM | 12.6 nM | – | –

Sequence | apparent Kd [1] | apparent Kd [2] | apparent Kd [3] | apparent Kd [4]
AUCAUGAGAGGAUAUACAUGAGGAUCACCCAUGUGGUAAACACCAUGAGCUCAUUUACGUAGAAGGCUCAUUUG | – | – | 27.6 nM | 61.1 nM
CUAUUUAAGCAGAAGGCGUGGGAAAGAUUUACACGAGGAUAUGCGAUAACGGCGUAUGACAUGAGGAUCACCCAUGUACGUGCG | 7.22 nM | 4.47 nM | – | –
UCUAUAUAGAUUCAUCAAUACAGUAAGGAUAUGAGAUACAUGAGGAUCACCCAUGUGCAUGUGGAUUAGAAGGUACAAUUAACU | – | – | 60 nM | 46.3 nM
GUCUGGCUAGGAUAUACAGUGUCCACAAGUUAGUUACCCUAACAUGAGGAUCACCCAUGUAGAAGGAGUGAGAA | – | – | 72.9 nM | 308 nM
UUACUAUUGGAGAAGGGUCGAUCAUAUAGAAUGGCAGGAUAUCCAACAUGAGGAUCACCCAUGUUUCACCCAUAUGAGGAUCAC | – | – | 116 nM | 44.9 nM
UCCUUAGCGGUCAGGAUAUACACCCGUUACUCCUUGUAGAAGGGACAUGAGGAUCACCCAUGUACAGUACAUCU | – | – | 22.9 nM | 21 nM
CAAUUUAUUACAGGAUAUACAAUACAAUGAUUAGUAGAAGGGUAUAAUACAUGAGGAUCACCCAUGUCAUGUGUCAUAAUAACC | – | – | 35.8 nM | 23.9 nM
CUUAGUAUCUAGGAUAUCUAGUACAUAGUAUCUAGAGAAGGAGAUACAUGAGGAUCACCCAUGUUCUGUGAUCU | – | – | 272 nM | 40.4 nM
GUCAGCUCGUGAGGAUAUACAACACAGCUUCGGCAGUGUAUUAAGAUCACAUGAGGAUCACCCAUGUAGAAGGCACGAGCUGAU | – | – | 13.1 nM | 209 nM
GCUAAUUAGUGAGGAUAUACAUAAUUUAUUACUGUAGAAGGCACAAACCUCAAGACAUGAGGAUCACCCAUGUGGUAUUUAAGC | – | – | 151 nM | 394 nM
UCACGGUAUGUAGGAUAUGCAUAGCAUUGCUAUGCAGAAGGACAUGAGGAUCACCCAUGUAUGUAUUCCAUACUAAUCCCGUGA | – | – | 5.65 nM | 5.56 nM
ACAAAUGGAGGAUAUACAUGAGGAUCACCCAUGUUUAUCCUACAUAUGUGAUACUCAUGUAGAAGGCCAUAUGA | – | – | 12.7 nM | 12.5 nM
AUACUAAAUGAAGGAUAUCUAAGCAUACACCUGAGAGAAGGUCAUUUUGACAUGAGGAUCACCCAUGUUGUGGUUAAUGGGUUA | – | – | 237 nM | 225 nM
UGUCCGGUCAUAGGAUAUGACAUGAGGAUCACCCAUGUCUGCUUGGCUUGACCGUUGAUCCAUUGUCAGAAGGGUGCCGUUACA | – | – | 43.2 nM | 63.1 nM
AAUUGACACGUAGGAUAUCGAUCUAUAUUAACUCGAGAAGGACGUACAUGAGGAUCACCCAUGUUUAAUGGAGUAGAUAAGUUG | – | – | 102 nM | 289 nM
ACUAUACGAGGAUAUACUGACAGGCCUCAGGCAUACAUCAAACAUGAGGAUCACCCAUGUAGAAGGCGUAUACU | – | – | 30.4 nM | 68.1 nM
CUCUUGGCAGGAUAUGCUUUUUUAGACAUGAGGAUCACCCAUGUGAUGAAUAUUGGGUUCGCAGAAGGGCCUGAAU | – | – | 54.1 nM | 48.3 nM
UUCAUGUGAGGAUAUAGUACUUCUUCUAUUAUUAUUGAGUACUAGAAGGCACAUGAGGAUCACCCAUGUAGUAC | – | – | 58 nM | 20.9 nM
UGUUACUAGUAAGGAUAUACUUGCGACUAGCUUGUAGAAGGUACAGUCUUUUGUAUAACAUGUUUACAUGAGGAUCACCCAUGU | 9.05 nM | 8.38 nM | – | –
CCAUGUUAGCAGGAUAUGCAAUAAAUCUUUUAAGCAGAAGGGCUUACAUGAGGAUCACCCAUGUAUAAUUUCAA | – | – | 50.3 nM | 116 nM
GGGCCCGGAGGAUAUACAAUUUUGGGCCGAAAGGCCCGGGUACAUGAGGAUCACCCAUGUAGAAGGCCGGGUUU | – | – | 31.9 nM | 311 nM
